IC50, Ratio and Q50 data for 20 compounds are collected here from ChEMBL document CHEMBL1143126, “Synthesis, cytotoxic evaluation, and DNA binding of novel thiazolo[5,4-b]quinoline derivatives” (Bioorg Med Chem, 2008).

Experiment [1] is described as follows: Antiproliferative activity against human C33 cells after 72 hrs by MTT assay. Particulars: C33, 72 h. It counts as functional, cell-based. The method in brief:
(§1)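 Cells seeded at 4.5–5.0 · 10⁴ cells/ml/well in 24-well plates, then incubated with or without compounds added in DMSO. After 72 h, MTT in PBS pH 7.2 was added. Formazan was dissolved in DMSO and the plates centrifuged, then absorbance was read at 540 nm. % growth inhibition = (1 − treated/untreated absorbance) × 100.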
On the technique in general: Tetrazolium dyes change colour on reduction, which living cells bring about.

Experiment [2] concerns DNA. The experiment can be described thus: Ratio of Qmax for calf thymus DNA to Q50 for calf thymus DNA. It counts as nucleic-acid assay. Particulars: Bos taurus. The method in brief: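 Efficiency index calculated as Qmax/Q50 from ethidium displacement titrations (Tris–HCl pH 7.4, 0.15 M NaCl). Compounds were added serially from DMSO stocks (DMSO ≤8%), and quenching was read at 584 nm with 546 nm excitation. Qmax is the maximum quenching; Q50 is the concentration for 50% quenching of bound ethidium.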

In the next experiment the test system is SW-620. Briefly: Antiproliferative activity against human SW620 cells after 72 hrs by MTT assay. It counts as functional, cell-based. Particulars: SW-620, 72 h. The method in brief:
as §1

The subject of another experiment is K562. The experiment can be described thus: Antiproliferative activity against human K562 cells after 72 hrs by MTT assay. The class given is functional, cell-based. Particulars: K562, 72 h. The method in brief:
as §1

In a further experiment the test system is SW480. Briefly: Antiproliferative activity against human SW480 cells after 72 hrs by MTT assay. It counts as functional, cell-based. Particulars: SW480, 72 h. The method in brief: as §1
Experiment [3] concerns DNA. The experiment can be described thus: Displacement of ethidium bromide from calf thymus DNA. It counts as nucleic-acid assay. Particulars: Bos taurus. The method in brief: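 Fluorescence quenching of the DNA–ethidium bromide complex in Tris–HCl pH 7.4 with 0.15 M NaCl and ethidium bromide. Emission read at 584 nm with excitation at 546 nm, corrected for dilution. Precipitation was monitored by 600 nm light scatter at 90°. Qmax is the maximum quenching; Q50 is the concentration giving 50% quenching. Means of three experiments, SD.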

A further experiment concerns HeLa. The experiment can be described thus: Antiproliferative activity against human HeLa cells after 72 hrs by MTT assay. It counts as functional, cell-based. The method in brief: as §1

On to `CSc1nc2c(Nc3cccc(C#N)c3)c3ccccc3nc2s1`, for which the concentration for half-maximal inhibition (IC50) (usually the concentration needed to halve the response being measured) in experiment [1] came to 15.1 µM; in the experiment on SW-620 it was 43.8 µM; in the experiment with K562 it was 8.01 µM; with SW480, 28.7 µM; in the experiment with HeLa, 7.75 µM. Also, in the experiment with DNA [2], the Ratio turned out to be 0.68. For the same compound, the Q50 in the experiment with DNA [3] was determined as 11.5 µM.

In the case of `CSc1nc2c(Nc3cc(N)cc(CO)c3)c3ccccc3nc2s1`, the IC50 in experiment [1] is greater than 200 µM; in the experiment with SW-620, 184 µM; in the experiment on K562, 143 µM; in the experiment on SW480, greater than 200 µM; in the experiment on HeLa it was greater than 200 µM. Further, the Ratio in the experiment with DNA [2] was determined as 0.79. Besides, in the experiment with DNA [3], the Q50 was 22.6 µM.

On to `CCN(CC)CCNC(=O)c1cccc(Nc2c3ccccc3nc3sc(SC)nc23)c1`, for which the IC50 in experiment [1] was determined as 19.9 µM; with SW-620, 19.7 µM; in the experiment on K562, 12.5 µM; in the experiment with SW480 it was 13.6 µM; in the experiment on HeLa, 21.7 µM. The Ratio with DNA [2] came to 1.39. In the experiment on DNA [3], this compound registered a Q50 of 16.6 µM.

On to `CCN(CC)CCNc1c2ccccc2nc2sc(SC)nc12`, for which the half-maximal inhibitory concentration (IC50) in experiment [1] was determined as 9.06 µM; in the experiment with SW-620, 16.9 µM; in the experiment on K562, 7.85 µM; in the experiment with SW480, 28 µM; in the experiment with HeLa it was 13 µM. For the same compound, the Ratio in the experiment with DNA [2] was determined as 4.87. Also, in the experiment with DNA [3], the Q50 amounted to 9.44 µM.

As for `CSc1nc2c(Nc3ccc(Cl)cc3)c3ccccc3nc2s1`, the IC50 in experiment [1] is greater than 200 µM; in the experiment on SW-620 it was 146 µM; in the experiment with SW480, greater than 200 µM; in the experiment on HeLa, 124 µM. Further, the Ratio with DNA [2] worked out at 0.84. For the same compound, the Q50 in the experiment on DNA [3] came to 2.19 µM.

For `CSc1nc2c(Nc3cccc(O)c3)c3ccccc3nc2s1`, the IC50 in experiment [1] is 146 µM; in the experiment with SW-620, 146 µM; in the experiment on K562, 173 µM; in the experiment with SW480, 147 µM; with HeLa, greater than 200 µM. Also, the Ratio with DNA [2] was found to be 2.15. In the experiment with DNA [3], this compound came in with a Q50 of 7.64 µM.

In the case of `Nc1cc(CO)cc(Nc2c3ccccc3nc3ccccc23)c1`, the Ratio with DNA [2] came to 6.49. Besides, the Q50 in the experiment with DNA [3] was determined as 7.36 µM.

As to `CCN(CC)CCNc1nc2c(Cl)c3ccccc3nc2s1`, the half-maximal inhibitory concentration (IC50) was 9.35 µM in experiment [1]; 15.2 µM in the experiment with SW-620; 9.28 µM with K562; 19.5 µM with SW480; 12.9 µM in the experiment with HeLa. In the experiment on DNA [2], the Ratio was found to be 2.36. In the experiment with DNA [3], the Q50 was found to be 11.1 µM.

As for `CSc1nc2c(Nc3cccc(C(F)(F)F)c3)c3ccccc3nc2s1`, in experiment [1], the half-maximal inhibitory concentration (IC50) amounted to 59.7 µM. Moreover, the Ratio with DNA [2] was determined as 3.08. The Q50 in the experiment with DNA [3] was determined as 0.53 µM.

For `CSc1nc2c(Nc3ccc(C#N)cc3)c3ccccc3nc2s1`, the IC50 in experiment [1] is greater than 200 µM; in the experiment on SW-620 it was greater than 200 µM; in the experiment with K562, 120 µM; with SW480, greater than 200 µM; with HeLa it was 140 µM. In addition, the Ratio with DNA [2] is 0.9. Moreover, the Q50 with DNA [3] came to 14.3 µM.

As for `COc1cccc(Nc2c3ccccc3nc3sc(SC)nc23)c1`, the half-maximal inhibitory concentration (IC50) in experiment [1] came to 75.4 µM; in the experiment on SW-620, 26.6 µM; with K562, 22.2 µM; with SW480, 66.7 µM; in the experiment with HeLa it was 25.3 µM. Further, in the experiment on DNA [2], the Ratio stood at 1.79. In the experiment on DNA [3], this compound gave a Q50 of 3.71 µM.

Take `CSc1nc2c(Nc3cccc([N+](=O)[O-])c3)c3ccccc3nc2s1`: the half-maximal inhibitory concentration (IC50) in experiment [1] is greater than 200 µM; with SW-620, 161 µM; in the experiment with K562, greater than 200 µM; in the experiment with SW480 it was greater than 200 µM; in the experiment on HeLa, 152 µM.

On to `CSc1nc2c(Nc3cccc(NC(C)=O)c3)c3ccccc3nc2s1`, for which the half-maximal inhibitory concentration (IC50) in experiment [1] is greater than 200 µM; in the experiment with SW-620, 154 µM; with K562 it was 85.3 µM; in the experiment on SW480, greater than 200 µM; in the experiment on HeLa, greater than 200 µM. Besides, the Ratio with DNA [2] amounted to 0.82. For the same compound, the Q50 in the experiment with DNA [3] came out at 18.4 µM.

Regarding `CSc1nc2c(Nc3ccccc3)c3ccccc3nc2s1`, the 50% inhibitory concentration (IC50) is 154 µM in experiment [1]; greater than 200 µM in the experiment on SW-620; greater than 200 µM with K562; greater than 200 µM in the experiment with SW480; greater than 200 µM with HeLa. Further, in the experiment on DNA [2], the Ratio amounted to 0.31. The Q50 with DNA [3] amounted to 13.6 µM.

In experiment [1], `COc1cc(NS(C)(=O)=O)ccc1Nc1c2ccccc2nc2ccccc12` [AMSACRINE] returned a half-inhibitory concentration (IC50) of 8.8 µM.

For `CSc1nc2c(Nc3cccc(N)c3)c3ccccc3nc2s1`, the IC50 in experiment [1] is 139 µM; in the experiment on SW-620 it was greater than 200 µM; with K562, 143 µM; with SW480 it was greater than 200 µM; in the experiment on HeLa, 176 µM. The Ratio in the experiment with DNA [2] was found to be 1.17. Also, the Q50 in the experiment on DNA [3] came to 6.96 µM.

In turn, `CCN(CC)CCNc1nc2c(Nc3ccccc3)c3ccccc3nc2s1` returned a concentration for half-maximal inhibition (IC50) in experiment [1] of 22.4 µM. In addition, the Ratio in the experiment with DNA [2] worked out at 0.46. Also, the Q50 with DNA [3] is 52.5 µM.

Consider `COc1ccc(Nc2c3ccccc3nc3sc(SC)nc23)cc1`, for which the half-inhibitory concentration (IC50) is greater than 200 µM in experiment [1]; 111 µM with SW-620; 77.2 µM in the experiment with K562; greater than 200 µM in the experiment with SW480; greater than 200 µM in the experiment on HeLa. Moreover, the Ratio in the experiment with DNA [2] was determined as 0.39. In the experiment on DNA [3], the Q50 amounted to 9.48 µM.

For the compound `CNc1cccc(Nc2c3ccccc3nc3sc(SC)nc23)c1`, the IC50 in experiment [1] came to 134 µM; with SW-620, 119 µM; in the experiment with SW480 it was 101 µM. Moreover, in the experiment with DNA [2], the Ratio came to 2.37. The Q50 with DNA [3] worked out at 4.18 µM.

Take `CSc1nc2c(Nc3cccc(Cl)c3)c3ccccc3nc2s1`: the results for the IC50 (in experiment [1]; in the experiment with SW-620; in the experiment on SW480) were 129 µM, 130 µM and 111 µM, respectively. Besides, the Ratio in the experiment with DNA [2] is 2. The compound further showed a Q50 with DNA [3] of 1.29 µM.
